Measurements as given in ChEMBL document CHEMBL1148855, “Synthesis and antibacterial activity of 4,5,6,7-tetrahydro-thieno[3,2-c]pyridine quinolones” (2007).
In brackets after ≈: the same amount, converted by molar mass.

Assays:
Assay type in all cases: functional
Staphylococcus aureus [1] = assay: Antibacterial activity against methicillin-resistant Staphylococcus aureus ATCC 700699 by micro-broth dilution method
Procedure, shortened: (§1)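 Microbroth dilution run per National Committee guidelines; MIC taken as the concentration giving 90% inhibition of bacterial growth. Tested within a broader panel of susceptible and resistant Gram-positive strains. Reported values come from triplicate determinations.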

Bacillus subtilis = assay: Antibacterial activity against Bacillus subtilis ATCC 6633 by micro-broth dilution method
Procedure, shortened: (§2)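 MIC taken as the lowest concentration giving 90% inhibition of bacterial growth. Determined by microbroth dilution following National Committee (NCCLS) guidance, with each value determined in triplicate.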

Staphylococcus aureus [2] = assay: Antibacterial activity against Staphylococcus aureus ATCC 33591 by micro-broth dilution method; procedure, shortened: as §2
Klebsiella pneumoniae = assay: Antibacterial activity against Klebsiella pneumoniae ATCC 10031 by micro-broth dilution method; procedure, shortened: as §2
Staphylococcus aureus [3] = assay: Antibacterial activity against Staphylococcus aureus ATCC 25923 by micro-broth dilution method; procedure, shortened: as §2
Staphylococcus aureus [4] = assay: Antibacterial activity against linezolid-resistant Staphylococcus aureus NRS 119 by microbroth dilution method; procedure, shortened: as §1
Enterococcus faecalis [5] = assay: Antibacterial activity against vancomycin-resistant Enterococcus faecalis ATCC 700802 by micro-broth dilution method; procedure, shortened: as §1
Streptococcus pneumoniae = assay: Antibacterial activity against penicillin-resistant Streptococcus pneumoniae ATCC 700904 by micro-broth dilution method; procedure, shortened: as §1
[6] = tested on: Staphylococcus epidermidis; assay: Antibacterial activity against Staphylococcus epidermidis ATCC 12228 by micro-broth dilution method; procedure, shortened: as §2
Pseudomonas aeruginosa = assay: Antibacterial activity against Pseudomonas aeruginosa ATCC 27853 by micro-broth dilution method; procedure, shortened: as §2
Enterococcus faecalis [7] = assay: Antibacterial activity against Enterococcus faecalis ATCC 29212 by micro-broth dilution method; procedure, shortened: as §2
Escherichia coli = assay: Antibacterial activity against Escherichia coli ATCC 25922 by micro-broth dilution method; procedure, shortened: as §2
Staphylococcus aureus [8] = assay: Antibacterial activity against Staphylococcus aureus ATCC 29213 by micro-broth dilution method; procedure, shortened: as §2
Staphylococcus aureus [9] = assay: Antibacterial activity against Staphylococcus aureus ATCC 33592 by micro-broth dilution method; procedure, shortened: as §2
Enterococcus faecium = assay: Antibacterial activity against vancomycin-resistant Enterococcus faecium ATCC 700221 by microbroth dilution method; procedure, shortened: as §1
Enterococcus faecalis [10] = assay: Antibacterial activity against Enterococcus faecalis ATCC 14506 by microbroth dilution method; procedure, shortened: as §2

Structure (SMILES)	MIC (Staphylococcus aureus [1]) [mg/L]	MIC (Bacillus subtilis) [mg/L]	MIC (Staphylococcus aureus [2]) [mg/L]	MIC (Klebsiella pneumoniae) [mg/L]	MIC (Staphylococcus aureus [3]) [mg/L]	MIC (Staphylococcus aureus [4]) [mg/L]	MIC (Enterococcus faecalis [5]) [mg/L]	MIC (Streptococcus pneumoniae) [mg/L]	MIC [6] [mg/L]	MIC (Pseudomonas aeruginosa) [mg/L]	MIC (Enterococcus faecalis [7]) [mg/L]	MIC (Escherichia coli) [mg/L]	MIC (Staphylococcus aureus [8]) [mg/L]	MIC (Staphylococcus aureus [9]) [mg/L]	MIC (Enterococcus faecium) [mg/L]	MIC (Enterococcus faecalis [10]) [mg/L]
COc1c(N2CCc3sc(CO)cc3C2)c(F)cc2c(=O)c(C(=O)O)cn(C3CC3)c12	2 (≈ 4.5 µM)	≤ 0.12	2 (≈ 4.5 µM)	≤ 0.12	2 (≈ 4.5 µM)	0.5 (≈ 1.12 µM)	0.25 (≈ 0.562 µM)	≤ 0.12	> 16	16 (≈ 36 µM)	0.5 (≈ 1.12 µM)	0.25 (≈ 0.562 µM)	2 (≈ 4.5 µM)			
O=C(O)c1cn(C2CC2)c2c(F)c(N3CCc4sccc4C3)c(F)c(F)c2c1=O	> 16	0.25 (≈ 0.595 µM)	4 (≈ 9.51 µM)	8 (≈ 19 µM)	2 (≈ 4.76 µM)	> 16	16 (≈ 38.1 µM)	2 (≈ 4.76 µM)	2 (≈ 4.76 µM)	> 16	> 16	0.5 (≈ 1.19 µM)	4 (≈ 9.51 µM)	2 (≈ 4.76 µM)	> 16	> 16
COc1c(N2CCc3sc(C(=O)O)cc3C2)c(F)cc2c(=O)c(C(=O)O)cn(C3CC3)c12	> 16	0.5 (≈ 1.09 µM)	2 (≈ 4.36 µM)	2 (≈ 4.36 µM)	2 (≈ 4.36 µM)	> 16	16 (≈ 34.9 µM)	1 (≈ 2.18 µM)	1 (≈ 2.18 µM)	> 16	8 (≈ 17.4 µM)	8 (≈ 17.4 µM)	2 (≈ 4.36 µM)	0.5 (≈ 1.09 µM)	> 16	> 16
O=C(O)c1cn(C2CC2)c2cc(N3CCc4sc(Br)cc4C3)c(F)cc2c1=O	> 16	≤ 0.12	4 (≈ 8.63 µM)	2 (≈ 4.32 µM)	0.5 (≈ 1.08 µM)	> 16	> 16	2 (≈ 4.32 µM)	0.5 (≈ 1.08 µM)	> 16		1 (≈ 2.16 µM)	4 (≈ 8.63 µM)	4 (≈ 8.63 µM)		> 16
COc1c(N2CCNC(C)C2)c(F)cc2c(=O)c(C(=O)O)cn(C3CC3)c12 (configuration not stated) [GATIFLOXACIN]	8 (≈ 21.3 µM)	≤ 0.12	0.5 (≈ 1.33 µM)	≤ 0.12	≤ 0.125	4 (≈ 10.7 µM)	0.5 (≈ 1.33 µM)	≤ 0.125	0.25 (≈ 0.666 µM)	1 (≈ 2.66 µM)	0.5 (≈ 1.33 µM)	≤ 0.12	0.25 (≈ 0.666 µM)	4 (≈ 10.7 µM)	> 16	0.5 (≈ 1.33 µM)
C[C@@H]1CN(c2c(F)c(N)c3c(=O)c(C(=O)O)cn(C4CC4)c3c2F)C[C@H](C)N1 [SPARFLOXACIN]	8 (≈ 20.4 µM)	≤ 0.12	16 (≈ 40.8 µM)	≤ 0.12	≤ 0.125	16 (≈ 40.8 µM)	1 (≈ 2.55 µM)	≤ 0.125	0.25 (≈ 0.637 µM)	0.25 (≈ 0.637 µM)			≤ 0.125	≤ 0.25	16 (≈ 40.8 µM)	> 16
COc1c(N2CCc3sc(Br)cc3C2)c(F)cc2c(=O)c(C(=O)O)cn(C3CC3)c12	> 16	≤ 0.12	1 (≈ 2.03 µM)	4 (≈ 8.11 µM)	2 (≈ 4.05 µM)	> 16	> 16	8 (≈ 16.2 µM)	≤ 0.12	> 16	0.5 (≈ 1.01 µM)	2 (≈ 4.05 µM)	4 (≈ 8.11 µM)	2 (≈ 4.05 µM)	> 16	> 16
CC(=O)Nc1c(F)c(N2CCc3sccc3C2)c(F)c2c1c(=O)c(C(=O)O)cn2C1CC1		1 (≈ 2.18 µM)	> 16	> 16					> 16	> 16	> 16	> 16				
